Data set [1] relates to Staphylococcus aureus. In words: Antibiofilm activity against Staphylococcus aureus ATCC 29213 at 128 ug/ml after 18 hrs by XTT-menadione assay relative to control. The format is functional. The method in brief:
(§1)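 Biofilms grown 24 h at 37 °C from suspension at OD600 0.1 in tryptic soy broth with 1% glucose, washed twice with saline, exposed 18 h at 37 °C to twofold serial dilutions; growth and sterility controls. Read by XTT (0.5 mg/mL)–menadione (10 µM) in MHB, 1 h dark at 37 °C, absorbance 450 nm; MBIC50 and MBIC100 = 50% and 100% inhibition.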

Data set [2] relates to Staphylococcus aureus. The experiment in a line: Antibacterial activity against Staphylococcus aureus ATCC 29213 after 18 hrs by broth microdilution method. The format is functional, organism-based. The note with it: ATCC 29213, 18 h. Put shortly:
(§2)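 Broth microdilution per CLSI for water-insoluble agents: twofold serial dilutions made in DMSO at 100x final, diluted in Mueller Hinton broth to 1% final DMSO; 5x10^5 cfu/mL bacteria exposed 18 h at 37 °C with positive, growth and sterility controls. MIC = lowest concentration giving complete growth inhibition (turbidity and XTT reduction); IC50 from OD600 dose-response inflection point.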

Data set [3] relates to Staphylococcus aureus. In words: Potentiation of cefotaxime-induced antibacterial activity against Staphylococcus aureus ATCC 29213 assessed as FICI index at 2 ug/ml after 18 hrs by checkerboard microdilution method relative to control. It is filed as functional. Put shortly:
(§3)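 Checkerboard microdilution: 5x10^5 cfu/mL bacteria exposed to twofold serial dilutions of compound and antibiotic, alone and combined (0.03–32 µg/mL), 18 h at 37 °C. ΣFIC: ≤0.5 synergy; >0.5–1 additive; >1–4 indifferent; >4 antagonism.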

Data set [4] concerns Staphylococcus aureus. In words: Potentiation of amikacin-induced antibacterial activity against Staphylococcus aureus ATCC 29213 assessed as FICI index at 2 ug/ml after 18 hrs by checkerboard microdilution method relative to control. The format is functional. Put shortly: as §3
The test system of data set [5] is Staphylococcus aureus. In words: Antibacterial activity against methicillin/ciprofloxacin/chloramphenicol-resistant Staphylococcus aureus ATCC 1704 clinical isolate after 18 hrs by broth microdilution method. It is filed as functional, organism-based. Particulars: ATCC 1704, 18 h. Put shortly:
as §2

Data set [6] concerns Staphylococcus aureus. The experiment in a line: Potentiation of cefotaxime-induced antibacterial activity against Staphylococcus aureus ATCC 29213 assessed as decrease in cefotaxime MIC at 2 ug/ml after 18 hrs by checkerboard microdilution method relative to control. The format is functional. The method in brief:
as §3

Data set [7] relates to Staphylococcus aureus. In words: Potentiation of vancomycin-induced antibacterial activity against Staphylococcus aureus ATCC 29213 assessed as decrease in […] at 2 ug/ml after 18 hrs by checkerboard microdilution method relative to control. The format is functional. The method in brief:
as §3

Data set [8] relates to Staphylococcus aureus. The experiment in a line: Potentiation of vancomycin-induced antibacterial activity against Staphylococcus aureus ATCC 29213 assessed as FICI index at 2 ug/ml after 18 hrs by checkerboard microdilution method relative to control. The format is functional. Put shortly: as §3
Data set [9] concerns Staphylococcus aureus. The experiment in a line: Potentiation of ciprofloxacin-induced antibacterial activity against Staphylococcus aureus ATCC 29213 assessed as decrease in […] at 2 ug/ml after 18 hrs by checkerboard microdilution method relative to control. The format is functional. The method in brief: as §3
Data set [10] concerns Staphylococcus aureus. The experiment in a line: Antibacterial activity against Staphylococcus aureus ATCC 29213 assessed as shriveling at 0.5 times MIC after 18 hrs by scanning electron microscopic method. It is filed as functional, organism-based. Put shortly: (§4)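 Bacterial suspension (5x10^5 cfu/mL) exposed to compound at 0.5x and 1x MIC for 18 h at 37 °C alongside untreated control; centrifuged 10,000 rpm 10 min, pellets washed twice in normal saline, then processed for scanning electron microscopy.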

Data set [11] relates to Staphylococcus aureus. In words: Antibacterial activity against Staphylococcus aureus ATCC 29213 at 30 ug after 18 hrs by agar disk-diffusion method. The format is functional. The note with it: ATCC 29213, 18 h, read-out: DIZ. The method in brief: (§5)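 Agar disk diffusion per CLSI: compound loaded on sterile 6 mm paper disks, dried, placed on Mueller Hinton agar lawned with bacteria at McFarland 0.5; cefotaxime positive and DMSO solvent controls; 37 °C for 18 h; zone of inhibition diameter measured to nearest whole mm.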

The next data set deals with Escherichia coli. In words: Antibacterial activity against Escherichia coli ATCC 25922 at 5 to 100 ug after 18 hrs by agar disk-diffusion method. It is filed as functional, organism-based. Put shortly:
as §5

Another data set deals with HEK293. The experiment in a line: Cytotoxicity against HEK293 cells assessed as decrease in cell viability at 1 to 200 uM after 24 hrs by Alamar Blue assay. It is filed as cell-based. The note with it: human, hek293, 24 h. The method in brief: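 HEK293 cells in DMEM HG, 10% FBS, 1% pen-strep, 37 °C 5% CO2, passage under 30, used at 80% confluency; seeded 1×10^4/well, after 24 h washed and treated 24 h with 1–200 µM in complete medium; alamar blue (0.15 mg/mL) added for 4 h, absorbance 570 and 600 nm; viability relative to untreated cells as 100%.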

The test system of data set [12] is Staphylococcus aureus. The experiment in a line: Antibacterial activity against methicillin/ciprofloxacin-resistant Staphylococcus aureus ATCC 2673 clinical isolate at 5 to 100 ug after 18 hrs by agar disk-diffusion method. The format is functional. The method in brief: (§6)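 CLSI agar disk diffusion: 5 to 100 µg compound loaded on 6 mm sterile paper disks, dried, placed on Mueller Hinton agar lawned with McFarland 0.5 bacterial suspension; cefotaxime positive and DMSO solvent controls run alongside; 18 h at 37 °C, inhibition zone diameter read to nearest whole mm.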

The test system of data set [13] is Staphylococcus aureus. The experiment in a line: Antibacterial activity against methicillin/ciprofloxacin-resistant Staphylococcus aureus ATCC 2673 clinical isolate after 18 hrs by broth microdilution method. It is filed as functional, organism-based. Particulars: ATCC 2673, 18 h. The method in brief:
as §2

The test system of data set [14] is Staphylococcus aureus. In words: Potentiation of ciprofloxacin-induced antibacterial activity against Staphylococcus aureus ATCC 29213 assessed as FICI index at 2 ug/ml after 18 hrs by checkerboard microdilution method relative to control. It is filed as functional. The method in brief:
as §3

In data set [15] the test system is Staphylococcus aureus. In words: Antibiofilm activity against Staphylococcus aureus ATCC 29213 after 18 hrs by XTT-menadione assay. The format is functional. Put shortly:
as §1

Data set [16] concerns Staphylococcus aureus. The experiment in a line: Antibacterial activity against Staphylococcus aureus ATCC 29213 assessed as bleb formation at 0.5 times MIC after 18 hrs by scanning electron microscopic method. It is filed as functional, organism-based. Put shortly:
as §4

Another data set relates to Candida albicans. In words: Antifungal activity against Candida albicans ATCC 90028 at 30 ug after 24 hrs by agar disk-diffusion method. The format is functional. The note with it: ATCC 90028, 24 h, read-out: DIZ. Put shortly: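 Candida disk diffusion on MHA with 2% glucose and 0.5 µg/mL methylene blue, following CLSI antifungal guidance; paper disks loaded with compound; incubated 37 °C for 24 h; zone of inhibition diameter read.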

In data set [17] the test system is Staphylococcus aureus. The experiment in a line: Antibacterial activity against methicillin/ciprofloxacin/chloramphenicol-resistant Staphylococcus aureus ATCC 1704 clinical isolate at 5 to 100 ug after 18 hrs by agar disk-diffusion method. It is filed as functional. The method in brief: as §6
Data set [18] relates to Staphylococcus aureus. In words: Antibacterial activity against Staphylococcus aureus ATCC 29213 assessed as disruption of cell membrane at 0.5 times MIC after 18 hrs by scanning electron microscopic method. It is filed as functional, organism-based. Put shortly: as §4
The test system of data set [19] is Staphylococcus aureus. In words: Potentiation of amikacin-induced antibacterial activity against Staphylococcus aureus ATCC 29213 assessed as decrease in […] at 2 ug/ml after 18 hrs by checkerboard microdilution method relative to control. The format is functional. The method in brief:
as §3

A further data set has as its system Pseudomonas aeruginosa. The experiment in a line: Antibacterial activity against Pseudomonas aeruginosa at 5 to 100 ug after 18 hrs by agar disk-diffusion method. The format is functional, organism-based. The method in brief:
as §5

SMILES strings stand for the structures. ≈ marks a conversion by molar mass, not a printed value. Calls of active or inactive are those of the source. The calls are words filed in the database; no cut-off is given here.

As for `CN[C@H](CC(C)C)C(=O)N[C@H]1C(=O)N[C@@H](CC(N)=O)C(=O)N[C@H]2C(=O)N[C@H]3C(=O)N[C@H](C(=O)N[C@H](C(=O)O)c4cc(O)cc(O)c4-c4cc3ccc4O)[C@H](O)c3ccc(c(Cl)c3)Oc3cc2cc(c3O[C@@H]2O[C@H](CO)[C@@H](O)[C@H](O)[C@H]2O[C@H]2C[C@](C)(N)[C@H](O)[C@H](C)O2)Oc2ccc(cc2Cl)[C@H]1O` [VANCOMYCIN], the Activity in the data set with Staphylococcus aureus [1] is given as <50%.
`C[C@H](CCC(=O)NCCNCCNC(=O)CC[C@@H](C)[C@H]1CC[C@H]2[C@@H]3[C@H](O)C[C@@H]4C[C@H](O)CC[C@]4(C)[C@H]3C[C@H](O)[C@]12C)[C@H]1CC[C@H]2[C@@H]3[C@H](O)C[C@@H]4C[C@H](O)CC[C@]4(C)[C@H]3C[C@H](O)[C@]12C`: the figures for the IC50 in the data set on Staphylococcus aureus [2], with Staphylococcus aureus [5] and with Staphylococcus aureus [13] were 2.87 mg/L (≈ 3.25 µM), 4.36 mg/L (≈ 4.93 µM) and 2.18 mg/L (≈ 2.47 µM), respectively. The minimal inhibitory concentration (MIC) in the data set with Staphylococcus aureus [2] is 4 mg/L (≈ 4.52 µM); in the data set with Staphylococcus aureus [5], 8 mg/L (≈ 9.05 µM); against Staphylococcus aureus [13] it was 4 mg/L (≈ 4.52 µM). Also, the “fractional inhibitory concentration index (FICI)” value was determined as 0.53 in the data set with Staphylococcus aureus [3], 0.51 in the data set on Staphylococcus aureus [4], 1 in the data set on Staphylococcus aureus [8] and 0.56 in the data set on Staphylococcus aureus [14]. The “fold change (FC)” value in the data set on Staphylococcus aureus [6] is 33; with Staphylococcus aureus [7] it was 2; in the data set with Staphylococcus aureus [9], 17; in the data set on Staphylococcus aureus [19] it was 67. Moreover, the outcome with Staphylococcus aureus [10], in the data set with Staphylococcus aureus [16] and with Staphylococcus aureus [18] was Active. Also, the values for the zone of inhibition at 30 µg/disc with Staphylococcus aureus [11] and in the data set with Candida albicans were 14 mm and 10 mm, respectively. Moreover, the outcome with Escherichia coli and in the data set with Pseudomonas aeruginosa was inactive. For the same molecule, the Activity result with HEK293 is “Non-Toxic”. Moreover, the “diameter of the inhibition zone (DIZ)” value in the data set on Staphylococcus aureus [12] and in the data set with Staphylococcus aureus [17] was 13 mm in each case. In the data set on Staphylococcus aureus [15], this molecule showed an MBIC100 of 32 µg/mL.

Source of the values: ChEMBL document CHEMBL4152391, “Bile Acid Oligomers and Their Combination with Antibiotics To Combat Bacterial Infections” (J Med Chem, 2018).
